This is a sample that favours compounds with a hit; in the whole collection about 3.5% have one here.
RGS4 act = RGS4 potentiators or activators, primary screen, cell-based, HEK293 M3R inducible RGS4, calcium flux | carbachol calcium flux Fluo4; active compounds read low | 310,000 tested, 0.92% active | B-score at 10 µM;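 active = B-score of the integrated calcium signal more than 4 SD below the library mean, with starting fluorescence not abnormally high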;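 also: negative B-score means reduced calcium response which marks RGS4 activation or potentiation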
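Assay system: Inducible-RGS4 HEK293 cells carrying M3 receptor | Schedule: Compound preincubation 20 min at room temperature before agonist | Signal: Kinetic calcium fluorescence imaging with Fluo4-AM dye, 2 µM | Read-out basis: B score from integrated fluorescence ratio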
MrgX1 antag = antagonists of human MrgX1 receptor, primary screen, HEK293 cells, Fluo-4 calcium flux. BAM8-22 antagonism; active compounds read low. B-score at 10 µM. 310,000 tested, 1.3% active. AID 588676, 2011;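 active = calcium-response B-score plate-corrected more than 3 library SD below zero, starting fluorescence within 5 deviations, no agonist response on first addition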;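 also: peak minus trough fluorescence over baseline after final BAM8-22 challenge near maximal dose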
Target sequence (Q96LB2 whole entry, looked up): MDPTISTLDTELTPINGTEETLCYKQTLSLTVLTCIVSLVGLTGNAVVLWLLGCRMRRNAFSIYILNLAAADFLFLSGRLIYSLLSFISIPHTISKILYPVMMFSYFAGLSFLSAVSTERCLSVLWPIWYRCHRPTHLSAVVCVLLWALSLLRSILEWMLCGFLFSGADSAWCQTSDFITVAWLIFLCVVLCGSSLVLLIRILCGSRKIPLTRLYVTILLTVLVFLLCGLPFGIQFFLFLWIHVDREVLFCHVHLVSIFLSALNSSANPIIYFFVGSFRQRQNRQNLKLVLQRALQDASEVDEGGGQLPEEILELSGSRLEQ
RGS4 inh = RGS4 inhibitors, primary screen, cell-based, HEK293 M3R inducible RGS4, calcium flux; Fluo-4 calcium flux; active compounds read high; triggered by carbachol at its EC20; AID 463165, 2010; B-score at 10 µM; 310,000 tested, 0.45% active; Regulator of G-protein signaling 4 (Homo sapiens), P49798;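 active = B-score, a plate-corrected calcium signal, over three deviations above library mean, with baseline fluorescence within five deviations of library mean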;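 also: RGS4 expression induced by doxycycline in cells with stable M3 receptor; B-score is computed from the integrated fluorescence ratio over baseline after carbachol; higher B-score means a larger calcium signal and so more RGS4 inhibition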
Target sequence (P49798 whole entry, looked up): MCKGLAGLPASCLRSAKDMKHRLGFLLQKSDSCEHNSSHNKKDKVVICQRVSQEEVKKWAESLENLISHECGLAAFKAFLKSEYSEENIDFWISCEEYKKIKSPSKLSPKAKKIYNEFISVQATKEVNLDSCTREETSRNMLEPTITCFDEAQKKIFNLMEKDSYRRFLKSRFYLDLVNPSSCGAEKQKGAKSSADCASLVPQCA
MrgX1 agonist = agonists of human MrgX1 receptor, primary screen, HEK293 cells, Fluo-4 calcium flux; Mas-related G-protein coupled receptor member X1 (Homo sapiens), Q96LB2; Fluo-4 calcium fluorescence, agonist mode; active compounds read high; B-score at 10 µM; 310,000 tested, 0.44% active; AID 588627, 2011;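 active = calcium response B-score plate-corrected fluorescence ratio at least 3 library SD, with starting fluorescence B-score inside 5 SD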
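Material – MrgX1-expressing HEK293 cells · Input – 15,000 cells seeded per well · Dosing – compound as first of three additions · Times – overnight seeding, then 1 h dark dye loading · Measured by – kinetic Fluo-4 NW fluorescence of intracellular calcium · Read-out – B-scored fluorescence response ratio · Benchmarks – positive and negative control wells on each plate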
MrgX1 allo act = positive allosteric modulators of MrgX1, primary screen, HEK293 cells, Fluo-4 calcium flux; Mas-related G-protein coupled receptor member X1 (Homo sapiens), Q96LB2; FDSS; active compounds read high; B-score at 10 µM; 310,000 tested, 0.63% active; AID 588675, 2011;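 active = plate-corrected calcium response at least 3 library SD above typical, normal starting fluorescence, not activating the receptor alone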;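 also: compound read alongside a low EC10 to EC30 dose of BAM8-22 agonist; peak minus trough fluorescence over baseline measured at the second addition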
RGS4 activ val = reduced carbachol calcium response, RGS4-induced M3R cells, confirmation, RGS4 activator project, cell-based, HEK293 M3R/RGS4 inducible, calcium flux, duplicate; inhibition, % at 10 µM; carbachol calcium flux Fluo4; 1,100 tested, 89% active; shares compounds with RGS4 act; AID 602282, 2012;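 active = inhibition above 3 SD of the buffer control wells, cut at about 41% in these data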;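 also: signal is the integrated peak-minus-minimum Fluo4 fluorescence over baseline ratio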
RGS4 act ctr = counter-screen for RGS4 activators: effect in non-induced cells; HEK293 M3R non-induced RGS4, Fluo4 calcium flux; after carbachol challenge at its EC90; inhibition, % at 10 µM; shares compounds with RGS4 act; 1,100 tested, 82% active;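 active = inhibition exceeding 3 SD of buffer-only control wells, cut at about 26% in these data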;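 also: percent drop in integrated peak-minus-baseline over baseline Fluo4 ratio after carbachol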
* hit, by the source's call; i = inactive; / = no result shown.

SMILES	RGS4 act	MrgX1 antag	RGS4 inh	MrgX1 agonist	MrgX1 allo act	RGS4 activ val	RGS4 act ctr
O=C(NCCc1ccc(F)cc1)c1cccc(NC(=O)c2ccccc2)c1	-7.7*	i	i	i	i	56*	0
COc1ccccc1C(CNC(=O)c1cccc(NS(=O)(=O)c2ccc(C)c(F)c2)c1)N(C)C (stereo unspecified)	-8.4*	i	i	i	i	77*	55*
c1cc(CNc2ccc3c(c2)OCO3)ccn1	i	i	i	i	i	/	/
O=[N+]([O-])c1ccccc1COc1ccc(Cl)c2cccnc12	i	i	i	i	i	/	/
CC(C)Oc1cccc(C(=O)NC(=S)Nc2ccc(N3CCN(C)CC3)cc2)c1	-11*	i	i	i	i	92*	93*
CC(C)CC1CCCCC1OC(=O)CN1CCCCC1 (stereo unspecified)	-8.5*	i	i	i	i	86*	37*
O=C(c1ccc(-c2nc3ccccc3s2)o1)N1CCN(c2ccccc2O)CC1	-8.3*	i	i	i	i	86*	53*
C/C(=N/NC(=O)Cc1cccs1)c1ccco1	i	i	i	i	i	/	/
CCCC(O)(CCN1CCOCC1)c1ccc(Br)cc1 (stereo unspecified)	-9*	i	i	i	i	91*	78*
CCCCN(C)C(=O)c1cc2c(Cl)nc3ccccc3c2s1	-8.7*	i	i	i	i	59*	45*
CCCCN(c1ccccc1)S(=O)(=O)c1cccc2cccnc12	i	i	i	i	i	/	/
Cc1cc(NC(=O)c2ccc3c(c2)OCCO3)ccc1NC(=O)c1cc2ccccc2o1	-8.7*	i	i	i	i	78*	0
Cc1cc(OCC(=O)Nc2ccc(S(=O)(=O)N3CCN(C)CC3)cc2)ccc1Cl	-8.3*	i	i	i	i	0	0
Cc1c(C)c2c(OCC(=O)N3CCC(C(=O)O)CC3)cc3c(c2oc1=O)CCC(C)(C)O3	i	i	i	i	i	/	/
CCOC(=O)C1=C(Cc2ccc(Cl)cc2)C(=O)c2ccccc2C1=O	-9.3*	-4.5*	i	i	i	86*	30*
CCCc1nc2ccccc2c(C(=O)OCC(=O)Nc2cccc(S(=O)(=O)N3CCOCC3)c2)c1CC	-8.9*	i	i	i	i	92*	92*
Cc1ccc(N2CC(C(=O)Nc3nnc(SCCN4CCOCC4)s3)CC2=O)cc1C (stereo unspecified)	i	i	i	i	i	/	/
Cc1ccc(S(=O)(=O)N(C)C)cc1NC(=O)CCc1ccccc1	i	i	i	i	i	/	/
O=[N+]([O-])c1ccc(NC2CCCC2)cc1	i	i	i	i	i	/	/
O=c1c2c(nc3n1CCCCC3)-c1ccccc1CC21CCCC1	-11*	i	i	i	i	93*	94*
CCCOc1ccc(C(O)(CCC)CCN2CCCCC2)cc1 (stereo unspecified)	-8.3*	i	i	i	i	88*	36*
COc1ccc(/C=C/CN2CCC(CO)(Cc3ccccc3Cl)CC2)cc1	-9.7*	i	i	i	i	89*	40*
c1ccc(-c2nnc(N3CCN(c4ccccn4)CC3)c3ccccc23)cc1	-8*	i	i	i	i	92*	79*
CC(=O)Nc1ccc(CN2CCCC(C(=O)c3ccc(C(F)(F)F)cc3)C2)cc1 (stereo unspecified)	-10*	i	i	i	i	72*	84*
CCCCn1c(-c2csc(C(C)C)c2)n[nH]c1=S	-9.7*	i	i	i	i	92*	60*
SMILES	RGS4 act	MrgX1 antag	RGS4 inh	MrgX1 agonist	MrgX1 allo act	RGS4 activ val	RGS4 act ctr
Cc1ccc(S(=O)(=O)N2CCN(C(=O)c3cc4c(C)nn(-c5ccccc5C)c4s3)CC2)cc1	-8.5*	i	i	i	i	83*	34*
COc1ccccc1CC(=O)Nc1ccc(Cl)cc1C(=O)O	i	i	i	i	i	/	/
N#Cc1c(N2CCN(C(=O)c3ccco3)CC2)nc(-c2ccccc2)c2c1CCCC2	-8.2*	i	i	i	i	91*	48*
Cc1nn(-c2ccccc2)c(Cl)c1C(=O)OCC(=O)NCCc1ccccc1	-8*	i	i	i	i	44*	0
CCOC(=O)c1cc2c(ccn2C)n1Cc1ccccc1C	-8.8*	i	i	i	i	84*	40*
COc1ccc(/C=C2\SC(=S)N(CC3CCCO3)C2=O)cc1 (stereo unspecified)	i	i	i	i	i	/	/
CC(=O)Nc1ccc(C(=S)NCC2(N(C)C)CCCCC2)cc1	i	i	i	i	i	/	/
CCn1c(SCC(=O)NCCc2ccccc2)nc2c([nH]c3ccccc32)c1=O	i	i	i	i	i	/	/
Nc1c(-c2ccccc2)sc2ccc3ccccc3[n+]12	i	i	i	i	i	/	/
CC(C)CN1C(=O)N(c2ccc(Cl)cc2)C(C)(O)CC1(C)C (stereo unspecified)	i	i	i	i	i	/	/
O=C1C=C(N2CCCCCC2)C2(CCCCC2)O1	-8.4*	i	i	i	i	66*	0
CC1(c2ccc(Cl)cc2)NC(=O)CS1 (stereo unspecified)	i	i	i	i	i	/	/
CC(=O)Nc1ccccc1C(=O)N1CCN(Cc2ccc3c(c2)OCO3)CC1	i	i	i	i	i	/	/
C/C(=N\NC(=O)c1ccoc1C)c1cccc2ccccc12	i	i	i	i	i	/	/
O=C(Nc1ccccc1-c1ccccc1)c1ccc(=O)[nH]n1	i	i	i	i	i	/	/
Cc1cccc(OCc2nc(C#N)c(N3CC(C)CC(C)C3)o2)c1 (stereo unspecified)	-9.1*	i	i	i	i	94*	70*
COc1ccc(-c2csc3ncnc(N4CCN(c5ccccc5Cl)CC4)c23)cc1	-8.6*	i	i	i	i	76*	84*
CCN1CCN(CCC(=O)Nc2ccc(F)c(F)c2)CC1	i	i	i	i	i	/	/
